For series [1], the system named is Plasmodium berghei. In words: In vivo antimalarial activity against Plasmodium berghei at 20 mg/kg, po administered as single dose in presence of ferroquine. The format is functional, organism-based.
The subject of series [2] is Plasmodium falciparum. In words: Antimalarial activity against chloroquine, pyrimethamine, mefloquine and atovaquone- resistant Plasmodium falciparum TM90-C2B infected in human erythrocytes assessed as reduction in parasite growth incubated for 48 hrs followed by addition of [3H]-hypoxanthine and measured after 24 hrs by Topcount liquid scintillation counting method. The format is functional, organism-based. Conditions: Erythrocyte.

The nature of series [3]: Aqueous solubility of compound at pH 2.4. Conditions: buffer.
Series [4] relates to Plasmodium berghei. The series is described as follows: In vivo antimalarial activity against blood stage Plasmodium berghei transfected with GFP infected in BALB/c mouse assessed as supression of parasitemia at 50 mg/kg, po administered once daily starting from day 3 to 5 post infection and measured at day 6 by Giemsa staining based flow cytometric analysis relative to control. The series is classed as functional. In short, it runs like this:
(§1)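 Female BALB/c mice, 4–6 weeks old, five per group, were infected intraperitoneally with 2 × 10^6 P. berghei-GFP-infected red cells. Oral doses of 10 or 50 mg/kg in 0.5% aqueous HEC were given once daily on days 3–5 PI; prodrugs were suspended about 1 min before dosing. Parasitemia was measured by flow cytometry and Giemsa smears. Day-6 percent suppression was calculated versus untreated controls, with Welch-corrected t test.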

The nature of series [5]: Solubility of the compound in 0.5% hydroxyethylcellulose.
Series [6] in a line: Toxicity in BALB/c mouse infected with blood stage Plasmodium berghei assessed as weight loss at up to at 50 mg/kg, po administered once daily starting from day 3 to 5 post infection and measured on day 6. The format is organism-based. Conditions: in vivo. In short, it runs like this:
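P. berghei-infected BALB/c mice were dosed orally once daily on days 3–5 PI in 0.5% aqueous HEC, at doses up to 50 mg/kg. Body weight of treated animals was monitored for loss.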

For series [7], the system named is Plasmodium falciparum. In words: Antimalarial activity against chloroquine and pyrimethamine resistant Plasmodium falciparum W2 infected in human erythrocytes assessed as reduction in parasite growth incubated for 48 hrs followed by addition of [3H]-hypoxanthine and measured after 24 hrs by Topcount liquid scintillation counting method. The series is classed as functional, organism-based. Conditions: W2, Erythrocyte.

Series [8] concerns Plasmodium berghei. The series is described as follows: In vivo antimalarial activity against blood stage Plasmodium berghei transfected with GFP infected in BALB/c mouse assessed as supression of parasitemia at 10 mg/kg, po administered once daily starting from day 3 to 5 post infection and measured at day 6 by Giemsa staining based flow cytometric analysis relative to control. The series is classed as functional. The essentials:
as §1

A short description of series [9]: AUC (0 to 24 hrs) in BALB/c mouse at 50 mg/kg, po. Conditions: in vivo. More on the design: time < 24 hr, route oral, dose 50 mg/kg. The series is classed as ADME, organism-based. In short, it runs like this:
(§2)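 Single oral dose in mice, formulated in 0.5% aqueous HEC; doses of 3, 10 or 50 mg/kg. The parent 4(1H)-quinolone was quantified in plasma over time after dosing, with a lower limit of quantification of 1 nM. PK parameters were derived from the plasma concentration profiles.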

Series [10] is described as follows: Clearance in BALB/c mouse at 50 mg/kg, po. The format is ADME, organism-based. Conditions: in vivo. In short, it runs like this: as §2
The nature of series [11]: Aqueous solubility of compound at pH 7.4. The series is classed as physicochemical. Conditions: buffer.
Series [12] is described as follows: Cmax in BALB/c mouse at 10 mg/kg, po. Conditions: in vivo. Details: route oral, dose 10 mg/kg. The format is ADME, organism-based. The essentials:
as §2

A short description of series [13]: Volume of distribution in BALB/c mouse at 10 mg/kg, po. The series is classed as ADME, organism-based. Conditions: in vivo. The essentials:
as §2

The test system of series [14] is Plasmodium berghei. The series is described as follows: In vivo antimalarial activity against blood stage Plasmodium berghei transfected with GFP infected in BALB/c mouse assessed as supression of parasitemia at 10 mg/kg, po administered as single dose on 3 days post infection and measured on day 6 by Giemsa staining based flow cytometric analysis relative to control. The series is classed as functional. In short, it runs like this:
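Female BALB/c mice, 4–6 weeks old, five per dose group, were infected intraperitoneally with 2 × 10^6 P. berghei-GFP-infected red cells. Each received one oral dose on day 3 PI in 0.5% aqueous HEC; doses ranged 0.01–10 mg/kg. Parasitemia was measured from tail blood by flow cytometry and Giemsa smears. Percent suppression on day 6 PI was calculated versus untreated infected controls, with Welch-corrected unpaired t test.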

A short description of series [15]: AUC (0 to 24 hrs) in BALB/c mouse at 10 mg/kg, po. Conditions: in vivo. The series is classed as ADME, organism-based. Details: time < 24 hr, route oral, dose 10 mg/kg. The essentials:
as §2

A short description of series [16]: Tmax in BALB/c mouse at 3 mg/kg, po. The series is classed as ADME, organism-based. Conditions: in vivo. In short, it runs like this:
as §2

Series [17] in a line: Clearance in BALB/c mouse at 10 mg/kg, po. Conditions: in vivo. The format is ADME, organism-based. The essentials: as §2
Series [18] in a line: Cmax in BALB/c mouse at 3 mg/kg, po. The format is ADME, organism-based. Details: route oral, dose 3 mg/kg. Conditions: in vivo. In short, it runs like this:
as §2

A short description of series [19]: Apparent half life in BALB/c mouse at 3 mg/kg, po. The format is ADME, organism-based. Conditions: in vivo, read-out: t1/2(app) (converted). The essentials: as §2
Series [20] is described as follows: Volume of distribution in BALB/c mouse at 3 mg/kg, po. The series is classed as ADME, organism-based. Conditions: in vivo. The essentials: as §2
A short description of series [21]: Clearance in BALB/c mouse at 3 mg/kg, po. The series is classed as ADME, organism-based. Conditions: in vivo. In short, it runs like this: as §2
Series [22] can be described thus: AUC (0 to 24 hrs) in BALB/c mouse at 3 mg/kg, po. The series is classed as ADME, organism-based. Details: time < 24 hr, route oral, dose 3 mg/kg. Conditions: in vivo. The essentials: as §2
Series [23] is described as follows: Tmax in BALB/c mouse at 10 mg/kg, po. The format is ADME, organism-based. Conditions: in vivo. The essentials: as §2
Series [24] is described as follows: Apparent half life in BALB/c mouse at 10 mg/kg, po. The series is classed as ADME, organism-based. Conditions: in vivo, read-out: t1/2(app) (converted). In short, it runs like this:
as §2

In brackets after ≈: the same amount, converted by molar mass. Activity calls are given as the source filed them. No cut-off for these calls is given here. Where only a bound is given, the exact number is not on record here.

Consider `c1cc([C@H]2CC[C@]3(CC2)OOC2(O3)C3CC4CC(C3)CC2C4)ccc1OCCN1CCOCC1` (stereo partly specified), for which, in series [1], the outcome was Active.
Regarding `CNCCCOC(=O)OCOc1c(-c2ccccc2C)c(C)nc2cc(OC)c(Cl)cc12.Cl`, the EC50 in series [2] is 170 nM; in [7] it was 269 nM. Moreover, the solubility is over 100 µM in series [3] and over 20000 µM in [5]. In addition, the figures for the Activity in series [4], in series [6] and in series [8] were 72%, “Non-Toxic” and 52%, respectively.
For `CCC(=O)Oc1c(-c2ccccc2C)c(C)nc2cc(OC)c(Cl)cc12`, the EC50 in series [2] and in [7] was 63.1 nM throughout.
As for `CNCCCOC(=O)OCOc1c(-c2ccc(C(F)(F)F)cc2)c(C)nc2cc(OC)c(Cl)cc12.Cl`, the solubility in series [3] was 600 µM; in series [5] it was over 5500 µM. For the same compound, the Activity in series [4] was 96%; in series [6], “Non-Toxic”; in [8], 82%. This compound also gave an AUC in [9] of 11664 µmol·min/L. Moreover, the clearance in series [10] stood at 7.8 mL/min/kg.
As for `CN1CCCOC1=O`, the EC50 in series [7] is over 8320 nM.
On to `NC(=O)N1c2ccccc2C=Cc2ccccc21` [CARBAMAZEPINE], for which the results for the solubility in series [3] and in series [11] were 100 µM (≈ 23.6 µg/mL) and 95 µM (≈ 22.4 µg/mL), respectively.
Take `O=C1C(O)=C([C@H]2CC[C@H](c3ccc(Cl)cc3)CC2)C(=O)c2ccccc21` [ATOVAQUONE]: the EC50 in series [2] was 18200 nM.
Take `COc1cc2[nH]c(C)c(-c3ccc(Oc4ccc(OC(F)(F)F)cc4)cc3F)c(=O)c2cc1Cl`: the Cmax in [12] was 460 nM; in [18], 310 nM. The Vd turned out to be 44 L/kg in series [13] and 19.6 L/kg in series [20]. The Activity in series [14] (time 3 day) was under 1%. The outcome in [14] (time 3.0 day) was inactive. Further, the AUC in [15] worked out at 580 µmol·min/L; in [22], 228 µmol·min/L. Further, the Tmax in series [16] was 4 h; in [23], 8 h. Besides, the results for the clearance in [17] and in series [21] were 34.9 mL/min/kg and 26.6 mL/min/kg, respectively. Moreover, the half-life was 8.5 h in series [19] and 14.5 h in series [24].
Take `CNCCOC(=O)OCOc1c(-c2ccccc2C)c(C)nc2cc(OC)c(Cl)cc12.Cl`: the EC50 in series [2] was 107 nM; in [7], 219 nM. The solubility was over 100 µM in [3] and over 21000 µM in series [5]. For the same compound, the Activity in series [4] stood at 46%; in series [8], 71%.

The record behind these values is ChEMBL document CHEMBL5032492, “Aminoalkoxycarbonyloxymethyl Ether Prodrugs with a pH-Triggered Release Mechanism: A Case Study Improving the Solubility, Bioavailability, and Efficacy of Antimalarial 4(1H)-Quinolones with Single Dose Cures” (J Med Chem, 2021).
